Measurements pooled from the literature.
Target: Serine/threonine-protein kinase SIK3 (SIK3, Homo sapiens, UniProt Q9Y2K2)

| Compound | read-out | action | technique | tested at | measurement | result |
| --- | --- | --- | --- | --- | --- | --- |
| CCCCC(=O)Nc1ccc(-c2ccc3ncn(CCC)c(=O)c3c2)cn1 | binding |  | competition with immobilised ligand | 0.5 µM | remaining binding | 100% |
| Cc1ccc(NC(=O)c2ccnc(C(F)(F)F)c2)cc1-c1cc(OCCO)nc(N2CCOCC2)c1 | binding |  | competition with immobilised ligand | 1 µM | remaining binding | 86% |
| CO[C@@H]1[C@H](N(C)C(=O)c2ccccc2)C[C@H]2O[C@]1(C)n1c3ccccc3c3c4c(c5c6ccccc6n2c5c31)C(=O)NC4 | enzyme activity | inhibitor |  | 1 µM | inhibition | 79% |
| CC(C)S(=O)(=O)c1ccc2nccc(Nc3ccc4sc(C5CCCC5)nc4c3)c2c1 | enzyme activity | inhibitor |  | 1 µM | activity vs control | 104% |
| C1=C/COCc2cc(ccc2OCCN2CCCC2)Nc2nccc(n2)-c2cccc(c2)COC/1 | cell-free assay |  |  | 0.1 µM | remaining signal | 83% |
| C=CC(=O)N1CCC([C@@H]2CCNc3c(C(N)=O)c(-c4ccc(Oc5ccccc5)cc4)nn32)CC1 | enzyme activity | inhibitor |  | 1 µM | inhibition | 9% |
| CN1CCN(C(=O)c2ccc(NC(=O)Nc3ccc(N(C)c4ccnc(Nc5ccc(CS(C)(=O)=O)cc5)n4)cc3)cc2)CC1 | binding |  | competition with immobilised ligand | 1 µM | remaining binding | 86% |
| Cc1cc(O)c(-c2ccc([C@@H](C)CN(C)C)cc2)c2c1[nH]c(=O)c1sccc12 | enzyme activity | inhibitor |  | 0.1 µM | inhibition | -11.2% |
| C#Cc1cc(-c2cc(Nc3nc(N[C@@H](C)c4ccc(F)cn4)ncc3Cl)n[nH]2)ccc1C=O | enzyme activity | inhibitor |  | 0.2 µM | inhibition | 31.1% |
